Source: PubChem
Biofilm kill mix: clotrimazole potentiators killing C. albicans biofilm, primary screen, 4-compound mixtures; 0.02% of 120,000 active; C. albicans biofilm persisters + clotrimazole, fluorescence viability; primary screen in compound mixtures of four per well; AID 1242, 2008; inhibition, % at 7.6 µM;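 active = inhibition above 30.3% in the primary screen of four-compound pools, then above 30% when the compound was retested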;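 also: compounds exposed to preformed 24 h biofilms for 48 h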
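Test system: C. albicans biofilms. Buffer or medium: RPMI/MOPS medium, pH 7.0. Timing: 48 h compound exposure at 37 °C. Technique: Alamar Blue fluorescence. Evaluation: percent inhibition of biofilm viability.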
14-3-3 Bad PPI: inhibitors of 14-3-3 zeta/Bad binding, primary screen, biochemical, TR-FRET, bovine 14-3-3 zeta; 0.71% of 220,000 active; 14-3-3 protein zeta/delta (Bos taurus), P63103; TR-FRET 14-3-3zeta/Dy647-pBad peptide displacement, 1 h; inhibition, % at 21.7 µM;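 active = inhibition above about 70%, limit read from the data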
Target sequence (P63103 whole entry, looked up): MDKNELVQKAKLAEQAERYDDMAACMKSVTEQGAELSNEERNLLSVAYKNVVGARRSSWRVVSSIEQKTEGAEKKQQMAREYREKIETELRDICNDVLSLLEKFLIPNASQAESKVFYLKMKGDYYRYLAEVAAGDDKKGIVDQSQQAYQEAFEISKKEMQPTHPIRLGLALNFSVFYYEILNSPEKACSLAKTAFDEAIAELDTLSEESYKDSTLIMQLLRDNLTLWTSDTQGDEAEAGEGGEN
Mcl1-Noxa inh: Mcl-1/Noxa binding inhibitors, primary screen, biochemical, TR-FRET, 1536-well; inhibition, % at 21.7 µM; Induced myeloid leukemia cell differentiation protein Mcl-1 (Homo sapiens), Q07820; AID 1022, 2008; 1.5% of 220,000 active; TR-FRET Mcl-1/Noxa peptide binding, 2 h;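 active = compounds that cut the protein-peptide binding signal by more than 50% relative to plate controls in a single-dose test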;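 also: His-tagged Mcl-1 with rhodamine Noxa BH3 peptide and terbium anti-His antibody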
Target sequence (Q07820 whole entry, looked up): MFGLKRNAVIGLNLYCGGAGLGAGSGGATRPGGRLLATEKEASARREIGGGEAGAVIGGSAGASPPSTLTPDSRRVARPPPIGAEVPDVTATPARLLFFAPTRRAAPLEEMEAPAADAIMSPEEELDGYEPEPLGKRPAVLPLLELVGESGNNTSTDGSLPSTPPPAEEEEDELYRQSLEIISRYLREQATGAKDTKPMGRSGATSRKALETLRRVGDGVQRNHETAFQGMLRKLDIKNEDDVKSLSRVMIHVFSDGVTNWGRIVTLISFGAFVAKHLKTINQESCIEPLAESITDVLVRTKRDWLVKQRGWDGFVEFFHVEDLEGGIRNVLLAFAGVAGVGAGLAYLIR
Mcl1 Bid PPI: Mcl-1/Bid binding inhibitors, primary screen, biochemical, TR-FRET, 1536-well. 0.97% of 220,000 active. AID 1021, 2008. TR-FRET Mcl-1/Bid-Dy647 peptide binding. Induced myeloid leukemia cell differentiation protein Mcl-1 (Homo sapiens), Q07820. inhibition, % at 21.7 µM;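 active = compounds that cut the binding signal by more than half at the single screening dose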;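 also: His-tagged Mcl-1 with europium anti-His antibody binding Bid BH3 peptide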
Hck-Nef inh: inhibitors of Nef-activated human Hck kinase, primary screen, biochemical, Z-Lyte FRET, 384-well, Hck-YEEI; inhibition, % at 20 µM; Recombinant Hck-YEEI plus Nef, Z-Lyte FRET kinase assay; 0.68% of 220,000 active;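 active = Hck-Nef kinase inhibition above about 50%, limit read from the data; inactive = inhibition below that limit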
Bim-Mcl-1: inhibitors of Bim peptide binding to Mcl-1, primary screen, biochemical, bead-based flow cytometry, multiplex. Induced myeloid leukemia cell differentiation protein Mcl-1 (Homo sapiens), Q07820. Bim peptide-Mcl-1 binding. inhibition, % at 10 µM. 0.1% of 190,000 active. AID 1009, 2008; in the data active = inhibition above about 40%
Numbers stand for hits; i = inactive; nt = no result given; [ ] = dose if it differs, or a comment. This is a sample that favours compounds with a hit; in the whole collection about 3.2% have one here.

SMILES	Biofilm kill mix	14-3-3 Bad PPI	Mcl1-Noxa inh	Mcl1 Bid PPI	Hck-Nef inh	Bim-Mcl-1
CCN(CC)CC(C)OC(=O)c1cc(OC)c(OC)c(OC)c1 (stereo not drawn)	nt	i	i	51	i	i
Cc1nnc(NC(=O)c2sc3nc(-c4cccs4)cc(C(F)(F)F)c3c2N)s1	nt	i	98	i	i	i
CCOC(=O)N1CCC(NC(=O)C2CCN(S(=O)(=O)c3c(C)noc3C)CC2)CC1	nt	i	i	55	i	i
N#CC(C#N)=C1C=CC=CN1/C(=C\c1ccccc1)C(=O)c1cccs1	i	i	63	i	i	i
NS(=O)(=O)c1ccc(NC(=O)COC(=O)CCc2ccccc2)cc1	i	i	i	i	i	nt
Cc1c(Br)c(O)c(Br)c2sc(=O)oc12	i	i	51	i	i	nt
C/C=C/c1ccc(OCCCn2cncn2)c(OC)c1	nt	74	i	i	i	i
CCCCn1c(SCC(=O)c2ccc(O)c(O)c2)nc2ccsc2c1=O	i	i	55.0	i	i	i
COc1ccc(Cn2c(=O)[nH]c3cc(C(=O)NCCCOC(C)C)ccc3c2=O)cc1	i	i	i	i	i	i
Oc1ccccc1C1Nc2cccc3cccc(c23)N1	nt	i	98	i	i	i
Cc1c(NC(=S)NC(NC(=O)C(C)C)C(Cl)(Cl)Cl)c(=O)n(-c2ccccc2)n1C (stereo not drawn)	i	i	i	96	i	i
O=C(Nc1ccc2nc(-c3ccco3)c(-c3ccco3)nc2c1)NC1CC1	i	i	102	i	i	i
C/C(=N\O)c1ccc2c(c1)OCCO2	i	i	i	i	i	i
Cc1cccc(N2CCN(C(=S)Nc3ccc4nc(N5CCN(C)CC5)cc(C)c4c3)CC2)c1C	i	i	i	85.5	i	i
CNC(=S)N(CCc1ccc(S(N)(=O)=O)cc1)C1CC(=O)N(c2ccccc2F)C1=O (stereo not drawn)	i	79	i	61	i	i
O=C(NCc1ccccc1)C1COc2ccccc2O1 (stereo not drawn)	i	i	i	i	i	i
CC(=O)N1CCCN(Cc2cn(-c3ccc(C)cc3)nc2-c2ccc(F)cc2)CC1	i	i	i	56	i	i
COc1ccc(-c2cc(-c3ccccc3)c(C#N)c(S(C)(=O)=O)n2)cc1	nt	i	i	i	i	i
CN(C)c1nc(N)c([N+](=O)[O-])c(NCC2CCCO2)n1 (stereo not drawn)	i	i	i	i	i	nt
Cc1cccc(NC(=O)COC(=O)c2cccc3c2C(=O)c2ccccc2C3=O)c1C	i	i	i	i	i	i
CC(C)c1ccc(C(CC(=O)c2ccc(Cl)cc2)C(=O)O)cc1 (stereo not drawn)	nt	i	i	i	i	i
Cc1csc(NC(=O)CSc2nc3sc(C)c(C)c3c(=O)[nH]2)n1	nt	i	i	63	i	i
COc1cc(/C=N/NC(=O)CN(Cc2ccco2)S(=O)(=O)c2ccccc2)ccc1O	i	i	i	i	i	45
CSc1cccc(NC(=O)CN(C)S(=O)(=O)c2ccccc2)c1	nt	i	i	72	i	i
CCC(=O)N(CCc1ccc(OC)c(OC)c1)Cc1cc2ccc(C)cc2n2nnnc12	i	i	i	i	i	i
SMILES	Biofilm kill mix	14-3-3 Bad PPI	Mcl1-Noxa inh	Mcl1 Bid PPI	Hck-Nef inh	Bim-Mcl-1
COc1cc(/C=C2\SC(=Nc3ccc(O)cc3)NC2=O)cc(OC)c1O	i	i	61.7	i	i	i
O=C1CC(N2CCN(c3ncccn3)CC2)C(=O)N1CCc1ccccc1 (stereo not drawn)	i	i	i	i	i	i
c1csc(C2Nc3cccc4cccc(c34)N2)c1	nt	i	nt	i	i	i
Cc1cnn(-c2nc(-c3ccccc3)cc(-c3ccccc3)n2)c1	i	i	i	i	i	i
O=C(CSc1nncs1)Nc1cc(-c2ccccc2)nn1-c1ccccc1	i	i	i	i	i	i
CC(=O)c1ccc(S(=O)(=O)Nc2ccc(-c3ccc4nnc(C)n4n3)cc2)cc1	i	i	55	i	i	i
N#Cc1cccc(N=Cc2c(O)ccc3ccccc23)c1	i	i	54.6	i	i	i
O=C(O)c1ccc2ncsc2c1	i	82.0	55.7	92.5	i	nt
COc1cc(N=Nc2cccc(S(N)(=O)=O)c2)c2ccccc2c1N	i	i	67	i	i	nt
CCOC(=O)C(C(=O)OCC)C(=O)c1cc(OC)c(OC)c(OC)c1	nt	i	i	i	i	i
N#CC(C#N)=C1C=CC=CN1/C(=C\c1ccccc1Cl)C(=O)c1ccccc1	i	i	64	i	i	i
CC(C)N1CCC(NC(=O)NC2CCCCC2)CC1	i	i	i	i	i	i
O=C(CSc1cn(Cc2cccc(F)c2)c2ccccc12)NCc1ccc(F)cc1	i	i	i	62.2	i	i
CCN(CC)C(=O)Cn1c(=O)n(-c2ccccc2)c(=O)c2sccc21	i	i	i	i	i	i
O=C(O)CC(CC(=O)O)(C(=O)O)c1ccccc1	i	i	i	i	i	nt
Cc1ccc(-c2nc(N3CCOCC3)sc2C(=O)N2CCCCC2)cc1	i	i	i	98	i	i
COCCn1c(SCC(=O)c2c(N)n(C)c(=O)n(C)c2=O)nc2ccccc21	i	i	i	i	i	i
O=C1C(Cl)=C(N2CCCCC2)C(=O)C(Cl)=C1c1cnc(N2CCCCC2)s1	i	i	109	65	i	62
NCCCC[C@H](NC(=O)C1CCNCC1)c1nnc(CN)o1	i	i	i	90	i	i
O=C(O)c1ccc2c(c1)C(=O)/C(=C/c1ccccc1)C2=O	i	i	64	i	i	i
Cc1cccc(N(CC(=O)NC2CCCC2)C(=O)c2cc3cc4cccc(C)c4nc3s2)c1C	nt	i	i	67.3	i	i
COc1ccc(OC)c(-n2c(=S)[nH]c3cc(C(=O)N4CCN(c5ccccc5)CC4)ccc3c2=O)c1	i	i	i	i	i	48
O=C(/C=C/c1ccco1)NC(=S)Nc1ccc(O)c(-c2nc3ccccc3s2)c1	i	i	52.5	58.9	i	i
